Source: ChEMBL document CHEMBL3352013, “The design and synthesis of potent and selective inhibitors of Trypanosoma brucei glycogen synthase kinase 3 for the treatment of human african trypanosomiasis” (J Med Chem, 2014)

Tests used:
[1] = Inhibition of Trypanosoma brucei GSK3 using biotinylated GSP2 substrate by flashplate assay
How it was run: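 Radiometric Flashplate assay: 2.5 nM TbGSK3 short, 1 μM biotinylated GSP2, 1 μM ATP plus [γ-33P]-ATP. 10-point titration 30 μM to 0.3 nM final, 1% DMSO. IC50 averaged over two or more experiments; standard GW8510 used for reproducibility (MSR).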

[2] = molecular target: Glycogen synthase kinase-3 (Homo sapiens, UniProt P49840+P49841); experiment: Inhibition of human GSK3 using biotinylated GSP2 substrate by flashplate assay; type: protein assay
[3] = Selectivity ratio, ratio of IC50 for human GSK3 to IC50 Trypanosoma brucei GSK3
[4] = molecular target: CDK2/Cyclin A2 (Homo sapiens, UniProt P24941); experiment: Inhibition of human CDK2/cyclin A using Biotin-C6-PKTPKKAKKL substrate; type: protein-complex assay
[5] = Selectivity ratio, ratio of IC50 for human CDK2/cyclin A to IC50 for Trypanosoma brucei GSK3
[6] = system: Trypanosoma brucei brucei; experiment: Trypanocidal activity against bloodstream stage of Trypanosoma brucei brucei assessed as inhibition of proliferation after 72 hrs; type: functional, organism-based
How it was run: (§1)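 Resazurin viability assay: 2 × 10³ cells/well (MRC5 in MEM + 10% FBS; bloodstream-form T. b. brucei in appropriate medium), compounds 50 μM to 0.5 nM, 37 °C, 5% CO₂ for 69 h, then resazurin 50 μM final for further 4 h; fluorescence read. Concentration giving 50% growth inhibition over 72 h; average of two or more experiments.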

[7] = system: MRC5; experiment: Cytotoxicity against human MRC5 cells assessed as growth inhibition after 72 hrs; type: cell-based; conditions: MRC5, 72 h; how it was run: as §1

Compound | IC50 [1] [µM] | IC50 [2] [µM] | Ratio IC50 [3] | IC50 [4] [µM] | Ratio IC50 [5] | EC50 [6] [µM] | EC50 [7] [µM]
COc1cccc(OC)c1C(=O)Nc1c[nH]nc1C(=O)NCCN1CCCC1 | 0.32 | 0.66 | 2.1 | > 10 | > 31 | > 50 | > 50
COc1cccc(OC)c1C(=O)Nc1c[nH]nc1C(=O)NC1CCCCCC1 | 0.001 | 0.02 | 20 | 2 | 2000 | 4.5 | 42
CO[C@H]1CC[C@H](NC(=O)c2n[nH]cc2NC(=O)c2ccc(OC(F)F)cc2)CC1 | 0.016 | < 0.005 |  | 0.27 | 17 | 1.1 | 2.5
CO[C@H]1CC[C@H](NC(=O)c2n[nH]cc2NC(=O)c2ncoc2-c2ccccc2)CC1 | 0.92 | 0.005 | 0.0058 | 22 | 24 | > 50 | 28
COc1cccc(OC)c1C(=O)Nc1c[nH]nc1C(=O)NCCCN(C)C | 0.33 | 0.47 | 1.4 | > 10 | > 30 | > 50 | > 50
CO[C@H]1CC[C@H](NC(=O)c2n[nH]cc2NC(=O)c2ccc(F)cc2F)CC1 | 0.053 | < 0.005 |  | 0.22 | 4.2 | 3.8 | 11
CO[C@H]1CC[C@H](NC(=O)c2n[nH]cc2NC(=O)c2cc(F)cc(F)c2)CC1 | 0.024 | < 0.005 |  | 0.083 | 3.5 | 2.6 | 0.6
CO[C@H]1CC[C@H](NC(=O)c2n[nH]cc2NC(=O)c2ccc(N3CCCC3)cc2)CC1 | 0.019 | < 0.005 |  | 0.13 | 6.8 | 2.7 | > 50
CO[C@H]1CC[C@H](NC(=O)c2n[nH]cc2NC(=O)c2cnc3ccccn23)CC1 | 0.094 | < 0.005 |  | 0.15 | 1.6 | 2.6 | 5.9
COc1cccc(OC)c1C(=O)Nc1c[nH]nc1C(=O)Nc1ccncc1 | 0.004 | 0.12 | 30 | 1.3 | 330 | 8.2 | > 50
CO[C@H]1CC[C@H](NC(=O)c2n[nH]cc2NC(=O)c2cc3ccccn3n2)CC1 | 0.063 | < 0.005 |  | 0.042 | 0.67 | 1.9 | 1
CO[C@H]1CC[C@H](NC(=O)c2n[nH]cc2NC(=O)c2ccccc2C(F)(F)F)CC1 | 0.018 | < 0.013 |  | 0.1 | 5.6 | 2.3 | 3.3
COc1cccc(OC)c1C(=O)Nc1c[nH]nc1C(=O)NC1CC2CCC1C2 (stereo unspecified) | 0.018 |  |  | > 10 | > 560 | 16 | > 50
COc1cccc(OC)c1C(=O)Nc1c[nH]nc1C(=O)NN1CCOCC1 | 0.081 | 0.45 | 5.6 | > 10 | > 120 | 50 | > 50
CCc1ccccc1C(=O)Nc1c[nH]nc1C(=O)N[C@H]1CC[C@H](OC)CC1 | 0.053 | 0.02 | 0.38 | 0.07 | 1.3 | 2.8 | 3.4
CO[C@H]1CC[C@H](NC(=O)c2n[nH]cc2NC(=O)Cc2ccccc2F)CC1 | 0.39 | 0.14 | 0.35 | 0.82 | 2.1 | 23 | > 50
COc1ccccc1C(=O)Nc1c[nH]nc1C(=O)N[C@H]1CC[C@H](OC)CC1 | 0.004 | < 0.013 |  | 0.1 | 25 | 0.9 | 1.5
COc1ccccc1CC(=O)Nc1c[nH]nc1C(=O)N[C@H]1CC[C@H](OC)CC1 | 0.5 | 0.21 | 0.42 | 0.85 | 1.7 | 22 | 40
COc1cccc(OC)c1C(=O)Nc1c[nH]nc1C(=O)N[C@H]1CC[C@H](O)CC1 | 0.002 | 0.07 | 35 | 1.6 | 800 | 6.4 | 34
CO[C@H]1CC[C@H](NC(=O)c2n[nH]cc2NC(=O)C2CCOCC2)CC1 | 0.69 | 0.008 | 0.0012 | 0.38 | 0.55 | 32 | > 50

Compound | IC50 [1] [µM] | IC50 [2] [µM] | Ratio IC50 [3] | IC50 [4] [µM] | Ratio IC50 [5] | EC50 [6] [µM] | EC50 [7] [µM]
COc1cccc(OC)c1C(=O)Nc1c[nH]nc1C(=O)Nc1ccccc1 | 0.006 | 0.07 | 12 | 4.3 | 720 | 11.5 | > 50
CO[C@H]1CC[C@H](NC(=O)c2n[nH]cc2NC(=O)c2cc3ccccc3o2)CC1 | 0.013 | < 0.005 |  |  |  | 1.2 | 0.8
COc1cccc(OC)c1C(=O)Nc1c[nH]nc1C(=O)NC1CCC(C)CC1 (mixture of isomers) | 0.001 |  |  | > 4.8 | 4800 | 6.7 | 45
CO[C@H]1CC[C@H](NC(=O)c2n[nH]cc2NC(=O)c2cc(Cl)cc(Cl)c2)CC1 | 0.057 | < 0.005 |  | 0.63 | 11 | 9.6 | 13
CO[C@H]1CC[C@H](NC(=O)c2n[nH]cc2NC(=O)c2ccccc2Nc2cccc(C)c2C)CC1 | 0.066 | 0.03 | 0.45 |  |  | 5.8 | 16
COc1cccc(OC)c1C(=O)Nc1c[nH]nc1C(=O)NC1CCN(C(=O)OC(C)(C)C)CC1 | 0.006 | 0.14 | 23 | 4.7 | 780 | 12 | > 50
CO[C@H]1CC[C@H](NC(=O)c2n[nH]cc2NC(=O)c2ccc(N3CCN(C)CC3)cc2)CC1 | 0.07 | < 0.005 |  | 1 | 14 | 2 | 20
COc1cccc(OC)c1C(=O)Nc1c[nH]nc1C(=O)NCCN1CCOCC1 | 0.054 | 0.63 | 12 | > 10 | > 190 | > 50 | > 50
COc1cc(OC)c(C(=O)Nc2c[nH]nc2C(=O)N[C@H]2CC[C@H](OC)CC2)c(OC)c1 | 0.003 | 0.09 | 30 | 3.1 | 1000 | 5.9 | > 50
COc1cccc(OC)c1C(=O)Nc1c[nH]nc1C(=O)NC1CCCCC1 | 0.001 | 0.05 | 50 | 1.2 | 1200 | 4.1 | 35
COc1cccc(OC)c1C(=O)Nc1c[nH]nc1C(=O)NC1CCN(Cc2ccccc2)C1 (stereo unspecified) | 0.008 | 0.08 | 10 | > 10 | > 1300 | 8.9 | 38
COc1cccc(OC)c1C(=O)Nc1c[nH]nc1C(=O)NCc1ncccc1C | 0.14 | 0.87 | 6.2 | > 10 | > 71 | > 50 | > 50
COc1cccc(OC)c1C(=O)Nc1c[nH]nc1C(=O)NC1CC1 | 0.012 | 0.22 | 18 | > 10 |  | 19 | > 50
CO[C@H]1CC[C@H](NC(=O)c2n[nH]cc2NC(=O)c2ccccc2Nc2ccccc2)CC1 | 0.011 | 0.02 | 1.8 |  |  | 4.4 | 35
COc1cccc(OC)c1C(=O)Nc1c[nH]nc1C(=O)O | > 50 | > 10 |  | > 10 |  | > 50 | > 50
CCCCCNC(=O)c1n[nH]cc1NC(=O)c1c(OC)cccc1OC | 0.001 | 0.1 |  | 4.8 | 4800 | 7.3 | > 50
COc1cccc(OC)c1C(=O)Nc1c[nH]nc1C(=O)NCC1CCCCC1 | 0.001 |  |  |  |  | 7.7 | > 50
COc1cccc(OC)c1C(=O)Nc1c[nH]nc1C(=O)NCCCOC(C)C | 0.001 |  |  | > 10 | > 10000 | 6.6 | > 50
CO[C@H]1CC[C@H](NC(=O)c2n[nH]cc2NC(=O)c2ccccc2F)CC1 | 0.02 | < 0.005 | 0.25 | 0.014 |  | 0.4 | 1
